# A selection: hits, their analogues and other compounds. The true share with any hit is near 2.2%.
# FGF22 binding: FGF22 (human) thermal shift binding; Q9HCT0; recombinant FGF22 thermal shift, SYPRO orange fluorescence; percent of sucrose octasulfate shift, DMSO zero; activity (Tm shift, normalised), % at 9.99 µM; 340,000 compounds, 1.5% hits; AID 651658;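 active means mean Tm shift, scaled 0 neutral to 100 positive control, at about 1.3% or above, every replicate too, limit read from the data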
# Target sequence (Q9HCT0 whole entry, looked up): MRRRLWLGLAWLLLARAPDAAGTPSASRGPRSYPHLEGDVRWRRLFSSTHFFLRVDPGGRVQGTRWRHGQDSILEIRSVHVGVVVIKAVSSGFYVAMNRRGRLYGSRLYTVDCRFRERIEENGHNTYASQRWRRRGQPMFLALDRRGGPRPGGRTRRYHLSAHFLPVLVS
# Jurkat NFkB inh: lowers PMA/ionomycin-induced NF-kB signal in Jurkat cells; PMA/ionomycin-induced NF-kB luciferase reporter, luminescence; inhibition, % at 4 µM; 330,000 compounds, 0.53% hits; in the data active means inhibition above about 50%
# NR2E3 ag-1: agonists of human NR2E3 nuclear receptor; CHO-S Gal4-NCOR/VP16-NR2E3 two-hybrid, luciferase; inhibition of corepressor binding, % at 3.98 µM; Q9Y5X4; AID 602229; 360,000 compounds, 0.35% hits;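 active means inhibition above the mean of all tested compounds plus 3 SD, cut at about 70% in these data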;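 further: 0% = DMSO with NR2E3 transfected cells and 100% = cells lacking NR2E3 construct; higher means lower luciferase signal from less NR2E3 corepressor binding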
# Target sequence (Q9Y5X4 whole entry, looked up, the tested form may be a part): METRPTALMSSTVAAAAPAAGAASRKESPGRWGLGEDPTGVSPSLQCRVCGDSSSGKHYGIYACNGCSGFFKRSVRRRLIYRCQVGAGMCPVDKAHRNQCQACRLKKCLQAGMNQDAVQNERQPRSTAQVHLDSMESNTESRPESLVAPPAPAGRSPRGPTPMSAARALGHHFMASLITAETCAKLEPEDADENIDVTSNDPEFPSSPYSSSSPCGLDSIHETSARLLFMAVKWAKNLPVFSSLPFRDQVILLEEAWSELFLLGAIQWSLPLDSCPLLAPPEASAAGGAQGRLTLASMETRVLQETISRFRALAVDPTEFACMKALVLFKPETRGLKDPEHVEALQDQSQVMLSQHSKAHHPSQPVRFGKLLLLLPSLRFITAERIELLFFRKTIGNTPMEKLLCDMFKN
# NR2E3 ag-2: agonists of human nuclear receptor NR2E3. Q9Y5X4. GST-NR2E3/biotin-RetCOR TR-FRET, 1536-well. inhibition of corepressor binding, % at 4.78 µM. 320,000 compounds, 0.12% hits. AID 2300;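 active means percent inhibition above the cutoff of mean plus 3 SD of all tested compounds, set per screening campaign, cut at about 20% in these data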;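 further: 0% = DMSO wells and 100% = biotin wells as full block of FRET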
#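 Material: NR2E3–RetCOR corepressor complex | Quantity: 1.35 nM GST-tagged NR2E3 final | Schedule: 5 h at 4 °C | Replication: Singlicate compound wells | Reagent: RetCOR corepressor, biotinylated, 7 nM | Controls: Biotin wells as high control, 0.6% DMSO wells as low control | Signal: TR-FRET, Eu(K)-anti-GST donor, streptavidin-D2 acceptor, ex 340, em 617/671 nm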
# 697 NFkB inh: lowers PMA/ionomycin-induced NF-kB signal in 697 B cells; 697 B-cell NF-kB luciferase reporter, 16 h; inhibition, % at 4 µM; 330,000 compounds, 0.33% hits; AID 435022; in the data active means inhibition above about 35%
# miR-122 sensor: inhibitors of miR-122 in Huh7 cells; Huh7 miR-122 Renilla luciferase sensor, 48 h; neutral wells = 0, positive control = 100; activation (reporter increase), % at 12.5 µM; 340,000 compounds, 0.3% hits;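 active means mean replicate activation score at least 90 and every replicate individually at or above 90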;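 further: higher luciferase means less miR-122 activity so hits act as miR-122 inhibitors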
# Jurkat NFkB conf: lowers PMA/ionomycin-induced NF-kB signal in Jurkat cells. 2,700 compounds, 27% hits. Jurkat NF-kB luciferase, 16 h. inhibition, % at 4 µM. shares compounds with Jurkat NFkB inh. AID 435020;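 active means inhibition reaching about 45% at 4 µM in either replicate, limit read from the data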;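 further: plate controls were PMA/ionomycin stimulated DMSO wells for no effect and unstimulated DMSO wells for full effect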
# 697 NFkB conf: inhibitors of the PMA/ionomycin-induced NF-kB reporter in 697 B cells, retest. shares compounds with 697 NFkB inh. 697 B-cell NF-kB luciferase, 16 h. inhibition, % at 4 µM. 2,000 compounds, 35% hits; in the data active means inhibition mostly above about 28%, no sharp cut-off; inactive means mostly below about 22%
# NR2E3 ag confirm: NR2E3 agonism confirmed in two-hybrid assay; shares compounds with NR2E3 ag-1; CHO-S mammalian two-hybrid NR2E3-NCOR, luciferase luminescence; inhibition, % at 3.98 µM; 2,300 compounds, 51% hits; AID 624378;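 active means average inhibition above a cutoff equal to the mean inhibition of all tested compounds plus one SD, cut at about 70% in these data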;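 further: 0% = DMSO in NR2E3 cells and 100% = DMSO in cells lacking NR2E3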
# VP16 counter: reduces GAL4-VP16 reporter signal in NR2E3 counterscreen | shares compounds with NR2E3 ag-1 | CHO-S GAL4-VP16 luciferase reporter, luminescence | inhibition, % at 3.98 µM | 2,300 compounds, 29% hits | AID 624379;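 active means mean inhibition above a cutoff equal to the average over all tested compounds plus one standard deviation, cut at about 70% in these data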;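 further: luciferase from a UAS reporter driven by GAL4-VP16 transactivation; 0% = DMSO with VP16-transfected cells and 100% = DMSO with cells lacking VP16; higher means less reporter light so more repression of VP16 activity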
# Active calls of the source: *; i = inactive; · = no result shown; [ ] = dose if it differs, or a comment.
SMILES,FGF22 binding,Jurkat NFkB inh,NR2E3 ag-1,NR2E3 ag-2,697 NFkB inh,miR-122 sensor,Jurkat NFkB conf,NR2E3 ag confirm,VP16 counter,others
CN(C)CC(=O)Nc1ccc2c(c1)[C@@H]1C[C@@H](CC(=O)NCc3cccnc3)O[C@H](CO)[C@@H]1O2,0,·,·,·,·,-1[16.7 µM],·,·,·,
CCC(O)C1CCN(C(=O)c2cc(COc3ccc4ncccc4c3)on2)CC1 (stereo not given),43,56*,78*,3,-6,-1,67*,96*,85*,
Oc1ccccc1N=Nc1nc(-c2ccccc2)c(-c2ccccc2)[nH]1,·,58*,81*,4,-17,-30,76*,68,43,
Cc1ccc(S(=O)(=O)NCc2ccc(C(=O)N3CCN(c4ccc([N+](=O)[O-])cc4)CC3)cc2)cc1,0,59*,58,-2,0,-15,53*,83*,62,
CCC(=O)Nc1ccc2nc(C3CC3)n(Cc3ccc(C(C)(C)C)cc3)c(=O)c2c1,0,-192,-24,0,i,-18,-105,·,·,697 NFkB conf=i
CC(C)(C)C(=O)Nc1ccc(NC(=O)c2ccco2)nc1,0,78*,88*,2,-33,-3,88*,65,40,
O=S(=O)(Nc1cccc2ncccc12)c1cccs1,·,80*,97*,3,-25,234*,64*,48,24,
Cc1ccc2nc(CSc3nc(C)cc(C)c3C#N)[nH]c2c1,·,-179,-131,3,-182,1,-56,·,·,
Cc1cccc(OCC(=O)Nc2nccs2)c1C,0,-177,-1,-1,-60,·,-84,·,·,
O=C(Nc1ccc(C#Cc2ccccc2)cc1)C1CC1,·,-277,-133,1,i,-3,-141,·,·,697 NFkB conf=i
Cc1cccc(/C(N)=N/OC(=O)c2ccc3c(c2)OCO3)c1,·,-134,-121,3,-295,-7,·,·,·,697 NFkB conf=-238
COc1ccc(OC)c(C2C3=C(COC3=O)Nc3cc4c(cc32)OCO4)c1 (stereo not given),·,77*,59,0,43*,140*,42,7,18,697 NFkB conf=39*
COc1ccccc1C(=O)Nc1nc(-c2ccc(S(=O)(=O)N3CCOCC3)cc2)cs1,·,76*,92*,-2,41*,-14,61*,89*,63,697 NFkB conf=30*
Nc1nc(-c2ccc3c(c2)NC(=O)CO3)cs1,·,-4,-14,0,17,-1,·,·,·,
Cc1ccnc(NC(=O)Nc2cccc(F)c2)c1,·,-176,-88,-2,-303,-1,-121,·,·,697 NFkB conf=-257
CC(=O)c1cc2c(C)c(C(=O)c3ccccc3)oc2cc1O,·,-186,-114,1,-362,·,-93,·,·,697 NFkB conf=-303
O=c1[nH]c2ccc(S(=O)(=O)N3CCN(c4ccccc4F)CC3)cc2s1,·,-9,50,-1,-1,2,·,60,51,
COc1ccc(Nc2nccc(-c3cccc(N)c3)n2)cc1,0,-117,-30,3,-273,·,·,·,·,697 NFkB conf=-177
c1ccc(-c2nnc3sc(CN4CCc5ccccc54)cn23)cc1,·,9,51,-1,-17,·,·,30,12,
COc1cc(SC)ccc1C(=O)Nc1ccc2ncccc2c1,0,-206,-181,1,-383,·,-153,·,·,697 NFkB conf=-345
CCOc1ccc(Nc2cc(C)nc(-n3nc(C)cc3C)n2)cc1,·,54*,84*,-2,11,28,57*,28,32,
C[C@H](CO)N1C[C@H](C)[C@H](CN(C)C(=O)Nc2ccc3c(c2)OCO3)Oc2ccc(NS(=O)(=O)c3cccs3)cc2CC1=O,0,·,·,·,·,5[16.7 µM],·,·,·,
CCCCNc1c(-c2ccc(OC)c(SC3CCCCC3)c2)nc2ccc(C)cn12,0,0,61,·,-8,45,·,46,26,
CN(C(=O)OC(C)(C)C)c1ccc(-c2nc3ccccc3s2)cc1,0,69*,89*,2,66*,·,90*,86*,77*,697 NFkB conf=48*
CCCCCCCCCCOC(=O)Cn1c(COc2ccccc2OC)[n+](C)c2ccccc21,-1,57*,48,0,39*,·,60*,95*,69,697 NFkB conf=53*
SMILES,FGF22 binding,Jurkat NFkB inh,NR2E3 ag-1,NR2E3 ag-2,697 NFkB inh,miR-122 sensor,Jurkat NFkB conf,NR2E3 ag confirm,VP16 counter,others
O=S(=O)(c1cc(F)ccc1F)N1CCN(c2ncnc3ccccc23)CC1,0,60*,88*,·,-40,19,58*,92*,74*,
COc1ccc(NC(=O)C2CCCO2)cc1 (stereo not given),·,-27,-13,1,-9,-5,·,·,·,
CC1(c2ccc3ccccc3c2)NC(=O)N(CC(=O)N2CCN(Cc3ccc(C#N)cc3)CC2)C1=O (stereo not given),·,58*,105*,·,48*,·,68*,90*,80*,697 NFkB conf=103*
COc1ccc(/C=C2\SC(=O)N(CCCC(=O)Nc3cc(Cl)ccc3C(=O)O)C2=O)cc1,·,73*,88*,·,92*,·,83*,80*,87*,697 NFkB conf=90*
COc1ccc(C)cc1NS(=O)(=O)c1ccc(-c2cnc(C3CC3)o2)cc1,0,66*,103*,-1,-272,26,68*,57,59,697 NFkB conf=-213
COc1ccc(Nc2nc(N3CCCC3)c3ccccc3n2)cc1,·,58*,51,7,-24,-12,20,51,30,
CCOC(=O)c1c(C)[nH]c(C(=O)CSc2ccccc2)c1C,·,-202,-127,0,-330,0,-124,·,·,697 NFkB conf=-351
O=S(=O)(Nc1cccc2cccnc12)c1ccccc1,0,101*,86*,0,-14,7,19,18,4,
Cc1ccc(N=C/C(C(=O)C(F)(F)F)=C(\O)c2ccco2)cc1Cl,·,-183,-132,2,-185,·,-8,·,·,
O=C(NCCc1ccccc1F)c1ccc2c(c1)OCCO2,0,76*,72*,1,55*,-6,82*,65,41,697 NFkB conf=39*
